target: T1, OR10S1 (Homo sapiens) (UniProt Q8NGN2); settings: stereoisomer not certain
T1 sequence (whole entry): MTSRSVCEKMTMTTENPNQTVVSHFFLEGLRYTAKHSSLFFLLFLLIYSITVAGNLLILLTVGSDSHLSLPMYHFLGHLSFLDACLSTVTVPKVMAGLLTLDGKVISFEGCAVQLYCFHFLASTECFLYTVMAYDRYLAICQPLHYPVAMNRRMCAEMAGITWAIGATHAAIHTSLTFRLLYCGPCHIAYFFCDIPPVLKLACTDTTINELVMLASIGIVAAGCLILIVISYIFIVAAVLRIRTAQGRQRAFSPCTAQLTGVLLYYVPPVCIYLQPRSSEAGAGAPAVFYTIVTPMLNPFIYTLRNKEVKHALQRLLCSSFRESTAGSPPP
In short: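 Assay methods differ from source to source, frequently being transient luciferase assays in mammalian cell lines. For each receptor–molecule pair, the label responsive (active) applies when the original authors judged the measured signal statistically different from baseline, and non-responsive (inactive) applies otherwise.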

| Compound | odorant receptor agonist call |
| --- | --- |
| CCCCCCCCCCCC(=O)OC | inactive |
| Cc1ccc(C(C)C)cc1 | inactive |
| CCCCCCCCCC(=O)OCC | inactive |
| CCCCCCCCCCCCCCCCCC(=O)[O-].[H+] | inactive |
| CC(=O)O | inactive |
| CCCCCCCCCCCCCCCC(=O)OC | inactive |
| CCCCCCCCCCCCCCCCCC(=O)OC | inactive |
| CCCCCCCC(=O)OCC | inactive |
| CCCCCCCCCCCCCCCCCC(=O)OCC | inactive |
| CCCCOCC(C)O (stereo unspecified) | inactive |
| C=C1CCC2CC1C2(C)C (stereo unspecified) | inactive |
| CC(O)C(=O)[O-].[H+] (stereo unspecified) | inactive |
| C=C(C)C1CC=C(C)CC1 (stereo unspecified) | inactive |
| CCCCCCCC(=O)OC | inactive |
| CCCCCCCCCCCCCCCC(=O)[O-].[H+] | inactive |
| CC(C=O)Cc1ccc(C(C)(C)C)cc1 (stereo unspecified) | active |

| Compound | odorant receptor agonist call |
| --- | --- |
| CCCCCCCCCCCCCC(=O)OCC | inactive |
| Cc1cnc(C)cn1 | inactive |
| CCCO | inactive |
| COc1ccc2[nH]cc(CCNC(C)=O)c2c1 | inactive |
| CCCCCCCCCCCC(=O)OCC | inactive |
| CCCCCCCCCCCCCCC(=O)O | inactive |
| CCCCCCCCCCCC(=O)O | inactive |
| CCCCCCCCCCCCCCCC(=O)OCC | inactive |
| CCC(C)CO (stereo unspecified) | inactive |
| CCCC(=O)CC | inactive |
| CC(C)=CCCC(C)=CCCC(C)=CCO | inactive |
| CCCCC(=O)C(C)=O | inactive |
| CCCCCCCCCCCCO | active |
| CC1=CCC2CC1C2(C)C (stereo unspecified) | inactive |
| CCC(O)CC | inactive |
